Columns and labels:
p110α = experiment: PI3K isoform inhibition profile, p110α versus other isoforms; assay type: biochemical; conditions: Suppl Fig S4A
[1] = tested on: stable p110α KD and control (CONSH) cell lines (RH30, RMS-1, RD, RMS-YM); experiment: MTS growth inhibition in paired CONSH and stable p110α KD lines; assay type: cell-based, human; conditions: MTS growth inhibition curves, 72hr exposure
Procedure, shortened: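 Lines were transduced with lentiviral PIK3CA or control shRNA at MOI 10 with polybrene (4μg/ml). Puromycin selection (2.5μg/ml) ran from day 2, and stable lines were derived over about 4 weeks. Cells were grown in DMEM with 10% FBS at 37°C, 5% CO2. MTS growth inhibition curves were run after 72hr continuous exposure to the test compound, diluted from 10mM stock.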

p110β = experiment: PI3K isoform inhibition profile, p110β versus p110α; assay type: biochemical; conditions: Suppl Fig S4A
PI3K/mTORC1/2 = conditions: cited from earlier work
mTor = conditions: cited from earlier work
[2] = tested on: pS6 in RD xenograft tumors; experiment: Tumor PD biomarker, MSD immunoassay; assay type: in vivo, mice; conditions: RD xenografts, end of therapeutic study
Procedure, shortened: (§1)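 Female 6-8-week athymic nude (Ncr) mice bore subcutaneous flank RD xenografts (5 × 10⁶ cells in 25% matrigel). Once tumors reached ≈5 mm (n=6/group), mice received daily oral dosing for 19-22 days, alone or combined, with vehicle controls: MEK inhibitor 10mg/kg (10% DMSO water), TORC1/2 inhibitor 10 or 20mg/kg (acidified water), PI3K/mTOR inhibitor 25mg/kg (10% NMP/90% PEG300). Tumors were excised and snap-frozen at termination. MSD electrochemiluminescence gave phospho/total ratios in 10μg lysate.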

[3] = tested on: pAKT (Ser473) in RD xenograft tumors; experiment: Tumor PD biomarker, MSD immunoassay; assay type: in vivo, mice; conditions: RD xenografts, end of therapeutic study
Procedure, shortened: as §1

[4] = Plasma and tumor pharmacokinetics; assay type: in vivo, mice; conditions: for plasma concentrations when administered alone: AZD8055 compared with NVP-BEZ235; for plasma level 16hrs following treatment: 10mg/kg p.o., mice bearing RD xenografts
Procedure, shortened: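 Female 6-8 week athymic nude (Ncr) mice carried subcutaneous RD xenografts (5 × 10⁶ cells, 25% matrigel). Oral dosing at 0.1mL/10g: MEK inhibitor 10mg/kg in 10% DMSO water; TORC1/2 inhibitor 10 or 20mg/kg in acidified water; PI3K/mTOR inhibitor 25mg/kg in 10% NMP/90% PEG300. Given alone or combined. Plasma and tumors were sampled at various times (n=3), or 3hrs after the final daily dose (19-22 days). Analysed by LC-MS/MS with MRM.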

[5] = tested on: pERK in RD xenograft tumors; experiment: Tumor PD biomarker, MSD immunoassay; assay type: in vivo, mice; conditions: RD xenografts, end of therapeutic study
Procedure, shortened: as §1

pERK1/2 in RD cells = experiment: Western immunoblot biomarker time course in RD cells; assay type: cell-based, human; conditions: 0.5× and 1.0× GI50 concentrations, 48hr time course
Procedure, shortened: (§2)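 RD cells (DMEM, 10% FBS, 37°C) were treated with single agents or the combination at 0.5× and 1.0× GI₅₀ concentrations and sampled at time points up to 48h. Lysates (10μg) were run on Bis-Tris/Tris-Acetate gels and transferred to PVDF. Primary antibody 1:1,000 overnight at 4°C; HRP secondary 1:10,000 for 2h at room temperature; ECL Plus detection. PhosphorImager quantitation; treated/control levels expressed as % of time 0.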

pS6 in RD cells = experiment: as above; assay type: cell-based, human; conditions: 0.5× and 1.0× GI50 concentrations, 48hr time course
Procedure, shortened: as §2

RD cells = experiment: GI50; assay type: cell-based, human; conditions: RD cells with NRAS mutation
Procedure, shortened: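 RD cells in DMEM with 10% FBS at 37°C, 5% CO2. Compounds prepared as 10mM stocks, then diluted in medium. MTS read-out after 72hr continuous exposure; GI₅₀ = concentration giving 50% inhibition of proliferation. Isobologram: GI₅₀ of each single agent, plus GI₅₀ of one agent at several fixed sub-GI₅₀ concentrations of the other. These are plotted on the axes, with a diagonal line as theoretical additivity.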

MEK1/2 = conditions: read-out: IC50 concentration for MEK1/2; cited from earlier work
pSer473AKT in RD cells = experiment: Western immunoblot biomarker time course in RD cells; assay type: cell-based, human; conditions: 0.5× and 1.0× GI50 concentrations, 48hr time course
Procedure, shortened: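 RD cells (DMEM, 10% FBS, 37°C, 5% CO2) treated with test compounds singly or combined; protein extracted at time points over 48 hr. Lysates BCA-quantified, 10 μg on Bis-Tris or Tris-Acetate gels, PVDF transfer, primary 1:1,000 overnight 4°C, HRP secondary 1:10,000 2 h RT, ECL Plus, phosphorimager quantitation. Control and treated loaded side by side; treated/control phospho-levels given as % of time 0.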

[6] = 10mg/kg p.o. each, versus alone

Structure (SMILES)	sensitivity of stable p110α KD lines compared with CONSH counterparts [1]	change of tumor S6 phosphorylation [2]	change of tumor AKT phosphorylation [3]	plasma concentration range in combination with AZD6244 versus alone ([4]; 3hrs following the final dose)	plasma concentrations when administered alone ([4]; 3hrs following the final dose)	pERK levels (pERK1/2 in RD cells)	single-agent sensitivity of RD cells (RD cells)	plasma level 16hrs following treatment [4]	other results
Nc1cc(C(F)(F)F)c(-c2cc(N3CCOCC3)nc(N3CCOCC3)n2)cn1 [BMK120]	No differences in sensitivity								selectivity for p110α versus the other isoforms (p110α): modestly selective for p110α versus the other isoforms
Cc1cc(C(C)Nc2ccccc2)c2nc(N3CCOCC3)cc(=O)n2c1 (stereo not drawn) [TGX221]	only the RMS-1 stable KD cell line, with minimal p110α and δ expression, showed increased sensitivity								selectivity for p110β versus p110α (p110β): 78 fold
Cn1c(=O)n(-c2ccc(C(C)(C)C#N)cc2)c2c3cc(-c4cnc5ccccc5c4)ccc3ncc21 [NVP-BEZ235]	more sensitive to mTOR inhibition than their CONSH counterparts	equally efficient in reducing AKT and S6 phosphorylation	equally efficient in reducing AKT and S6 phosphorylation	increased	in the same range				concentrations at which it is a dual PI3K/mTORC1/2 inhibitor (PI3K/mTORC1/2): above 500 nM; concentrations at which it predominantly inhibits mTOR (mTor): less than 100 nM
COc1ccc(-c2ccc3c(N4CCOC[C@@H]4C)nc(N4CCOC[C@@H]4C)nc3n2)cc1CO [AZD8055]	more sensitive to mTOR inhibition than their CONSH counterparts	equally efficient in reducing AKT and S6 phosphorylation	equally efficient in reducing AKT and S6 phosphorylation	increased	in the same range	increased pERK levels	relatively resistant	close to, or below, the limit of detection	change of tumor pERK levels [5]: increased pERK levels to a greater extent than NVP-BEZ235; pS6 levels / inhibition of S6 phosphorylation (pS6 in RD cells): concentration dependent; plasma and tumor levels in combination with AZD6244 [4, 6]: higher
FC(F)c1nc2ccccc2n1-c1nc(N2CCOCC2)nc(N2CCOCC2)n1 [ZSTK474]	increased sensitivity								IC50 (mTor; read-out: IC50 against mTor): 377 nM
Cn1cnc2c(F)c(Nc3ccc(Br)cc3Cl)c(C(=O)NOCCO)cc21 [AZD6244]	only the RMS-1 KD line (lacking both p110α and p110δ) exhibited significantly enhanced sensitivity					ablated pERK levels at all time points and both concentrations	relatively resistant	close to, or below, the limit of detection	IC50 (MEK1/2): 14 nM; pSer473AKT levels (pSer473AKT in RD cells): increased p^Ser473AKT levels; elimination phase in combination with AZD8055 [4, 6]: extended; peak plasma concentrations in combination with AZD8055 [4, 6]: reduced; plasma AZD6244 concentrations in combination with NVP-BEZ235 ([4]; 3hrs following the final dose): reduced plasma concentrations of AZD6244 to a similar extent as AZD8055
